Data set [1] addresses Macrophage metalloelastase (Homo sapiens, UniProt P39900). In words: Inhibition of recombinant human MMP-12 using Mca-Lys-Pro-Leu-Gly-Leu-Dap(Dnp)-Ala-Arg-NH2 as substrate preincubated for 3 hrs followed by substrate addition measured every 10 secs for 15 mins by fluorometric assay.
The target in data set [2] is Matrix metalloproteinase-9 (Homo sapiens, UniProt P14780). The experiment in a line: Inhibition of recombinant human MMP-9 using Mca-Lys-Pro-Leu-Gly-Leu-Dap(Dnp)-Ala-Arg-NH2 as substrate preincubated for 3 hrs followed by substrate addition measured every 10 secs for 15 mins by fluorometric assay.
The nature of data set [3]: Metal chelating activity assessed as compound-Zn2+ complex formation at 1:1 metal to compound molar ratio at pH 3 to 8 by potentiometric titration method. In outline: (§1)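 pH-potentiometric titration in 60% w/w DMSO/H2O, 25.0 ± 0.1 °C, I 0.1 M KCl, 0.1 M KOH titrant. Glass electrode calibrated with HCl/KOH via Gran's method. Ligand (4−7) × 10−4 M at Zn:L 0:1, 1:1 and 1:2, in duplicate. pKw 15.75. Constants were fitted in Hyperquad with a Zn(II) hydrolysis model included.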

Data set [4] in a line: Metal chelating activity assessed as compound-Zn2+ complex formation by measuring free metal ion levels at compound to metal molar ratio 10 at pH 6 by potentiometric titration method.
The nature of data set [5]: Metal chelating activity assessed as compound-Zn2+ complex formation at 1:1 metal to compound molar ratio at pH 3 to 8 by 1H NMR method.
Data set [6] in a line: Metal chelating activity assessed as compound-Zn2+ complex formation at 1:2 metal to compound molar ratio at pH 3 to 8 by potentiometric titration method. Summed up:
as §1

Data set [7] is described as follows: Protonation constant, log K of the compound. It is filed as physicochemical. As to conditions: 60% w/w DMSO/H2O. Summed up: as §1
For data set [8], the species on record is Homo sapiens. In words: Selectivity ratio of IC50 for recombinant human MMP-14 catalytic domain to IC50 for recombinant human MMP-12.
For data set [9], the target named is Matrix metalloproteinase-14 (Homo sapiens, UniProt P50281). The experiment in a line: Inhibition of recombinant human MMP-14 catalytic domain using Mca-Lys-Pro-Leu-Gly-Leu-Dap(Dnp)-Ala-Arg-NH2 as substrate preincubated for 3 hrs followed by substrate addition measured every 10 secs for 15 mins by fluorometric assay.
Data set [10] addresses T1, Interstitial collagenase (Homo sapiens, UniProt P03956).
T1 sequence (P03956 whole entry): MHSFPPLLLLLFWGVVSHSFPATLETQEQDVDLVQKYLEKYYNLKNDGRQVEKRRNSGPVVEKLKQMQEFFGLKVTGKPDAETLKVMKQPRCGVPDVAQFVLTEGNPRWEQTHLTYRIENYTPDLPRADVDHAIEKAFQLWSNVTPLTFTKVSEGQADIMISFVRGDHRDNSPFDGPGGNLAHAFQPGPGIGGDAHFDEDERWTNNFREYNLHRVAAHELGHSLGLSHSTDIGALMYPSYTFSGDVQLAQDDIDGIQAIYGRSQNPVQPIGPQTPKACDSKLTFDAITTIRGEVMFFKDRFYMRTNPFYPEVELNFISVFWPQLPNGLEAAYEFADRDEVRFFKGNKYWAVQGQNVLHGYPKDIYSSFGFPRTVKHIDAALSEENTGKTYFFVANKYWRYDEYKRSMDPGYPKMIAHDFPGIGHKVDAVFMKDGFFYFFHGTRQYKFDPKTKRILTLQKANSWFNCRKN
In words: Inhibition of recombinant human MMP-1 using Mca-Lys-Pro-Leu-Gly-Leu-Dap(Dnp)-Ala-Arg-NH2 as substrate preincubated for 3 hrs followed by substrate addition measured every 10 secs for 15 mins by fluorometric assay.

For data set [11], the target named is 72 kDa type IV collagenase (Homo sapiens, UniProt P08253). The experiment in a line: Inhibition of recombinant human MMP-2 using Mca-Lys-Pro-Leu-Gly-Leu-Dap(Dnp)-Ala-Arg-NH2 as substrate preincubated for 3 hrs followed by substrate addition measured every 10 secs for 15 mins by fluorometric assay.
The species entered for data set [12] is Homo sapiens. The experiment in a line: Selectivity ratio of IC50 for recombinant human MMP-9 to IC50 for recombinant human MMP-12.
The species named for data set [13] is Homo sapiens. In words: Selectivity ratio of IC50 for recombinant human MMP-2 to IC50 for recombinant human MMP-12.
A short description of data set [14]: Drug level in KCl/DMSO/water solution treated with 2-(2-((4'-Methoxy-[1,1'-biphenyl]-4-yl)sulfonyl)phenyl)-acetic hydroxamic acid. It is filed as physicochemical. Particulars: buffer.

Active and inactive are the calls of the source. The rule behind the calls is not given here.

The values that follow come from ChEMBL document CHEMBL4184326, “Development of Thioaryl-Based Matrix Metalloproteinase-12 Inhibitors with Alternative Zinc-Binding Groups: Synthesis, Potentiometric, NMR, and Crystallographic Studies” (J Med Chem, 2018).

What is called IC50 is the concentration that inhibits the measured activity by half.

Sequence of 72 kDa type IV collagenase (P08253 whole entry): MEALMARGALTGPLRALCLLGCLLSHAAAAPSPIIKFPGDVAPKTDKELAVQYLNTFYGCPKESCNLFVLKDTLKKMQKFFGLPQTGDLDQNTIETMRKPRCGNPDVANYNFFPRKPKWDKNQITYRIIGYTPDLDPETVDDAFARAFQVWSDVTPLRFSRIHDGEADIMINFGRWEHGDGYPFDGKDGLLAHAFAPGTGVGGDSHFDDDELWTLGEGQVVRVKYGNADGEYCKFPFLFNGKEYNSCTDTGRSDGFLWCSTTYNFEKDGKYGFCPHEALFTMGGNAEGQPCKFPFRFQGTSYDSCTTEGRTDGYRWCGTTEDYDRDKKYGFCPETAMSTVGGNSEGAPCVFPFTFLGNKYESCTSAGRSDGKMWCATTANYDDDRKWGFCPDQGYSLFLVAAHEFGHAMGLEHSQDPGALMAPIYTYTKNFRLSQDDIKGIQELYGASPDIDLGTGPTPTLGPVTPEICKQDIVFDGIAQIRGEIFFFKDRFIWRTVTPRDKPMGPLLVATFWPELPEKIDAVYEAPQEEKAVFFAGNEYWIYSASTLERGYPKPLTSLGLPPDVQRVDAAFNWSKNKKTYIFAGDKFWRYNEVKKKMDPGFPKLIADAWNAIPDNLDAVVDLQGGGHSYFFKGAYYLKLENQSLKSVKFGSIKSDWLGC
Sequence of Macrophage metalloelastase (P39900 whole entry): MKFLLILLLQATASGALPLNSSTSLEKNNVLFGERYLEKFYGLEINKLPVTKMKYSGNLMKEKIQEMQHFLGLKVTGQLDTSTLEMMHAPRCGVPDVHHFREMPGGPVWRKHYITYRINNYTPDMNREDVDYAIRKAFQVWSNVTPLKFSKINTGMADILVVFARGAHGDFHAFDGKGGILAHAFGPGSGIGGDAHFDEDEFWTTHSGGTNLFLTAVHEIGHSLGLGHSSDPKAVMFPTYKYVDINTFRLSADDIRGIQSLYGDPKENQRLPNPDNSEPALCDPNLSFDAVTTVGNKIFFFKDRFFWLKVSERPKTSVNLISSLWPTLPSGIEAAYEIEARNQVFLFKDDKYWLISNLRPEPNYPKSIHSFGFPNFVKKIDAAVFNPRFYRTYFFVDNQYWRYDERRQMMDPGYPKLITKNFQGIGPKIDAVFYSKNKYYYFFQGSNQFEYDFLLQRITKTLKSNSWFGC
Sequence of Matrix metalloproteinase-9 (P14780 whole entry): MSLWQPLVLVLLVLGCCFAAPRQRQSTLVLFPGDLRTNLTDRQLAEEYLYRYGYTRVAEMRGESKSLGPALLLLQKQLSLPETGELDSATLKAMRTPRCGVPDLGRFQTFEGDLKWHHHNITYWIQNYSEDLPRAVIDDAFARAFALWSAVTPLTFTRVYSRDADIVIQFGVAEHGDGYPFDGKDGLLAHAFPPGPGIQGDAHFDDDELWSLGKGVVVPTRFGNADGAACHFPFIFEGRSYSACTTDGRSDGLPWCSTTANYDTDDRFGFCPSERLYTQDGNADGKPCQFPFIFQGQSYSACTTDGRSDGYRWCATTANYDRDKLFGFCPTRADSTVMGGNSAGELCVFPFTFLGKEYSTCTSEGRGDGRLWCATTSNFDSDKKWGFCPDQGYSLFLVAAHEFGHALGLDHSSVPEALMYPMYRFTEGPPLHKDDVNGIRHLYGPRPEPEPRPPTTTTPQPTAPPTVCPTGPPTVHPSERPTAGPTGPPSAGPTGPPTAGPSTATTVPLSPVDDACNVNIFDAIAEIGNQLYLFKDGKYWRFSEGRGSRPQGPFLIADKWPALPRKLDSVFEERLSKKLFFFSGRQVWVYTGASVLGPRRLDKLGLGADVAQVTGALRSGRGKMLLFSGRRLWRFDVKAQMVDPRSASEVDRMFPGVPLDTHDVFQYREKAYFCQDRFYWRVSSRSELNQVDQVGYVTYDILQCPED

As to `COc1ccc(-c2ccc(S(=O)(=O)c3ccccc3CP(=O)(O)O)cc2)cc1`, the IC50 in data set [1] stood at 600 nM.

In the case of `COc1ccc(-c2ccc(Sc3ccccc3CC(=O)NS(C)(=O)=O)cc2)cc1`, the IC50 was 18 µM in data set [2] and 3300 nM in data set [1]. In addition, the outcome in [3] and in data set [5] was Active. Besides, in data set [4], the log(activity) was 6.1. Besides, the outcome in data set [6] was inactive. In data set [7], the “log K” value is listed as 5.5.

Turning to `COc1ccc(-c2ccc(Sc3ccccc3C3CCC(=O)N(O)C3=O)cc2)cc1` (centres undefined), the Ratio IC50 in [8] came out at 1200; in data set [12] it was 176; in [13] it was 20. The IC50 in data set [2] amounted to 5.8 µM; in [9], 40 µM; in data set [1] it was 33 nM; in [10], 260 µM; in data set [11], 670 nM. Also, the result in data set [3] and in data set [6] was Active. Moreover, the log(activity) in [4] was 6.05. Further, the log K in data set [7] lay within 9.03 to 9.35.

For the compound `COc1ccc(-c2ccc(Sc3ccccc3CC(=O)O)cc2)cc1`, the result in data set [3] was Active. The log(activity) in data set [4] is 6.04. Further, in data set [1], the IC50 came to 40 nM. Besides, in [6], the result was inactive.

Regarding `COc1ccc(-c2ccc(Sc3ccccc3CC(=O)NO)cc2)cc1`, the result in data set [3] and in data set [6] was Active. In addition, the values for the concentration for half-maximal inhibition (IC50) in data set [9], in data set [1] and in data set [10] were 2 µM, 4 nM and 250 µM, respectively. Further, the log(activity) in [4] turned out to be 6.04. Besides, in data set [7], the “log K” value was 10.29.

As for `COc1ccc(-c2ccc(S(=O)(=O)c3ccccc3C(=O)CS(C)(=O)=O)cc2)cc1`, the IC50 was over 10 µM in data set [2], over 10000 nM in data set [1] and over 10000 nM in [11].

Take `COc1ccc(-c2ccc(S(=O)(=O)c3ccccc3C(CCC(=O)O)C(=O)O)cc2)cc1` (centres undefined): the IC50 in [2] amounted to 14.3 µM; in data set [1], 510 nM; in data set [11], 1350 nM. For the same compound, the result in data set [3] and in data set [6] was Active. Further, the log(activity) in data set [4] stood at 6.14.

For `COc1ccc(-c2ccc(Sc3ccccc3CP(=O)(O)O)cc2)cc1`, the IC50 in data set [2] is 1.12 µM; in data set [1], 250 nM; in [11] it was 250 nM.

For `COc1ccc(-c2ccc(S(=O)(=O)c3ccccc3CC(=O)NS(C)(=O)=O)cc2)cc1`, the IC50 in [2] stood at 3.7 µM; in data set [1], 3500 nM; in data set [11], 3600 nM. Further, the outcome in data set [3], in [5] and in data set [6] was Active. The log(activity) in data set [4] was 6.56. For the same compound, in data set [7], the “log K” value worked out at 5.5.

Regarding `COc1ccc(-c2ccc(S(=O)(=O)c3ccccc3CC(=O)O)cc2)cc1`, the outcome in data set [3] and in data set [6] was Active. The log(activity) in data set [4] is 6.1. Moreover, the Drug metabolism entry in data set [14] was “Metabolite_Detected”.

Consider `COc1ccc(-c2ccc(Sc3ccccc3C(=O)CS(C)(=O)=O)cc2)cc1`, for which the IC50 amounted to 332 µM in data set [2], 230000 nM in [1] and 230000 nM in data set [11].

On to `COc1ccc(-c2ccc(Sc3ccccc3C(CCC(=O)O)C(=O)O)cc2)cc1` (centres undefined), for which the figures for the IC50 in data set [2], in data set [1] and in data set [11] were 2.96 µM, 26 nM and 660 nM, respectively. Further, the result in data set [3] and in data set [6] was Active. Besides, in [4], the log(activity) was 6.04.

As for `COc1ccc(-c2ccc(Sc3ccccc3CC(=O)NS(=O)(=O)C(F)(F)F)cc2)cc1`, the IC50 was determined as 50 µM in data set [2], 2100 nM in data set [1] and 46000 nM in [11]. Further, the outcome in data set [3] and in data set [5] was Active. The log(activity) in data set [4] is 6.75. For the same compound, the result in data set [6] was inactive. Also, the “log K” value in [7] is under 2.

In the case of `COc1ccc(-c2ccc(S(=O)(=O)c3ccccc3C3CCC(=O)N(O)C3=O)cc2)cc1` (centres undefined), the IC50 in [2] was 1.43 µM; in data set [9], 4 µM; in data set [1], 40 nM; in [10], over 10 µM; in data set [11], 414 nM. The outcome in [3] and in data set [6] was Active. Also, the log(activity) in [4] was determined as 6.13. The log K in [7] fell in the range of 9.03 to 9.35.

On to `COc1ccc(-c2ccc(S(=O)(=O)c3ccccc3CC(=O)NS(=O)(=O)C(F)(F)F)cc2)cc1`, for which the figures for the IC50 in data set [2], in [1] and in data set [11] were 24.5 µM, 7500 nM and 2500 nM, respectively. Also, the result in data set [3] and in data set [5] was Active. In addition, the log(activity) in data set [4] was 6.91. Moreover, in data set [6], the outcome was inactive. In addition, the “log K” value in data set [7] was under 2.
